Compound activity (PubChem BioAssay)
MEKK2wt PB1 HTS: modulators of MEK5 binding to wildtype MEKK2, primary screen, biochemical, multiplex bead flow cytometry, Alexa488-MEK5; Alexa488-MEK5 binding to MEKK2 WT; actives lie on both sides; binding response (% of control), % at 10 µM; 1.1% of 290,000 active; in the data active = binding response below about 67% or above about 130%
MEKK3 PB1 HTS: modulators of MEKK3-MEK5 PB1 binding, primary screen, biochemical, wildtype MEKK3, multiplex bead flow cytometry, Alexa488-MEK5. Mitogen-activated protein kinase kinase kinase 3 (Homo sapiens), Q99759. bead-based flow cytometry, Alexa488-MEK5 binding to MEKK3; actives lie on both sides; 0 = blocked by unlabeled MEK5, 100 = vehicle. 1.4% of 290,000 active. binding response (% of control), % at 10 µM. AID 1529, 2009;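 active = binding response more than 3 SD above or below the average of its plate-row segment, actives on both sides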;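 also: Alexa488 bead fluorescence after subtracting the streptavidin-only scavenger bead signal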
ABCB1 block: ABCB1 efflux pump inhibitors, primary screen, cell-based, multiplex, flow cytometry, ABCG2 counter-screen; AID 1326, 2008; CCRF-Adr cells, JC-1 efflux; 0.067% of 190,000 active; inhibition, % at 6.6 µM; in the data active = inhibition above about 40%;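 also: 0% = vehicle and 100% = reference inhibitor; higher value means more JC-1 retained so stronger ABCB1 efflux block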
Target sequence (P08183 whole entry, looked up): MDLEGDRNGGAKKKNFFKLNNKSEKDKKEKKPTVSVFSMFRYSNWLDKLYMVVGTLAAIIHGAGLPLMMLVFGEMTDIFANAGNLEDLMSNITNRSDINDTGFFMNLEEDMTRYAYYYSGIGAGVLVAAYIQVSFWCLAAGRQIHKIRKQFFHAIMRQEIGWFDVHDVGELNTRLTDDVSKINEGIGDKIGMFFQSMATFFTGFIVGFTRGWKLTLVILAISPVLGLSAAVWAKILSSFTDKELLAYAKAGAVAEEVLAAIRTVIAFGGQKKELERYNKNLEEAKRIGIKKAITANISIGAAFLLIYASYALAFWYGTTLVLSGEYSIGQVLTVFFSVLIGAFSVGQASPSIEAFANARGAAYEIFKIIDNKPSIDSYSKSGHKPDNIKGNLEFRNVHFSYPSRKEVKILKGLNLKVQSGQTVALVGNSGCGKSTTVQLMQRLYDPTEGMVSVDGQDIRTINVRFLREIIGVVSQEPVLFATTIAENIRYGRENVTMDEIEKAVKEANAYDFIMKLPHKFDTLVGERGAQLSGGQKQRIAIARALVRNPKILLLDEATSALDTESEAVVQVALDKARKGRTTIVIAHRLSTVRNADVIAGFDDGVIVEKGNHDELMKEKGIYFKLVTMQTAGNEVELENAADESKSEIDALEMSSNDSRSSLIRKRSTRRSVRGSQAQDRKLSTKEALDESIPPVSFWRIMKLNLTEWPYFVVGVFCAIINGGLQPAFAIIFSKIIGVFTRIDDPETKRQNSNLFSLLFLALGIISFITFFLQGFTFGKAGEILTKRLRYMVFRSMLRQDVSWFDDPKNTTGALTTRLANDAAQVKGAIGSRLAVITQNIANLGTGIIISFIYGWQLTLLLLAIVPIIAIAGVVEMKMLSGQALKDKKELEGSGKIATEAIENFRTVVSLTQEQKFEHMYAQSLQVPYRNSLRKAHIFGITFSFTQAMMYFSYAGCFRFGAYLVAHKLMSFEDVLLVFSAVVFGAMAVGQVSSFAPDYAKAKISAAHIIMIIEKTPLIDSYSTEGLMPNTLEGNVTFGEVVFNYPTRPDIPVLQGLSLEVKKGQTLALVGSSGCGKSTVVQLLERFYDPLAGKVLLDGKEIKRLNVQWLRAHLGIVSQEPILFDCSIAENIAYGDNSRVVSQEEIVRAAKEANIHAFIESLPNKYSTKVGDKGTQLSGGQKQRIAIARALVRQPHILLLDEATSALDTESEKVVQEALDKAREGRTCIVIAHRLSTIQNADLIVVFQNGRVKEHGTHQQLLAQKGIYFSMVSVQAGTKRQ
Efflux pump mplx: inhibitors of Candida efflux pumps in yeast, primary screen, S. cerevisiae, Nile Red, multiplex; inhibition, % at 10 µM; S. cerevisiae Candida pump triplex; 0.44% of 330,000 active;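 active = plate passing quality check with inhibition over a set limit, or well fluorescence over plate mean plus 4 SD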;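 also: Nile Red retained in pooled yeast measured as flow cytometry median fluorescence; 0% = buffer negative control and 100% = Enniatin B positive control; higher means more Nile Red kept so more efflux inhibition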
MEKK2mut PB1 HTS: MEK5 binding signal on mutant MEKK2 PB1, primary screen, biochemical, multiplex bead flow cytometry, Alexa488-MEK5; Alexa488-MEK5 binding to MEKK2 mutant; percent response, % at 10 µM; 0.35% of 290,000 active; AID 1530, 2009; in the data active = percent response above about 24%, passing the limit was not always enough
ABCG2 inh: ABCG2 efflux pump inhibitors, primary screen, multiplex with ABCB1, IgMXP3 cells, flow cytometry; Broad substrate specificity ATP-binding cassette transporter ABCG2 (Homo sapiens), Q9UNQ0; JC-1 efflux; inhibition, % at 6.6 µM; 0.1% of 190,000 active; AID 1325, 2008;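 active = inhibition above 80%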;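 also: 0% = DMSO and 100% = nicardipine control wells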
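test system = two drug-resistant human cell lines, ABCG2 and ABCB1 | amount = 3 million cells/mL final, two lines in 1:1 ratio | reagent = JC-1 transporter substrate | doses = one concentration, 6.6 µM final | incubation = 10 min at 25 °C | signal = flow cytometric JC-1 green MFI at 530 nm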
MEKK2wt confirm: modulators of MEK5 binding to wildtype MEKK2, confirmation, biochemical, single concentration, multiplex bead flow cytometry | shares compounds with MEKK3 PB1 HTS | Alexa488-MEK5 binding to MEKK2 WT; actives lie on both sides | binding response (% of control), % at 10 µM | 2.4% of 5,900 active; in the data active = binding response below about 16% or above about 210%; inactive = in between
MEKK2mut-MEK5: mutant MEKK2 PB1-MEK5 binding signal retest – biochemical, single concentration, multiplex bead flow cytometry, confirmation; shares compounds with MEKK3 PB1 HTS; Alexa488-MEK5 binding to MEKK2 mutant; percent response, % at 10 µM; 2% of 5,900 active; in the data active = percent response mostly above about 71%, no sharp cut-off; inactive = mostly below about 38%;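 also: higher means compound restores mutant binding toward wildtype level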
MEKK3-MEK5 inh: MEKK3 wild-type PB1 binding to MEK5, inhibitors, confirmation, biochemical, bead multiplex flow cytometry, single concentration, wildtype; shares compounds with MEKK3 PB1 HTS; Alexa488-MEK5 binding to MEKK3; hits give low values; binding response (% of control), % at 10 µM; 1.8% of 5,900 active; AID 1894, 2009;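 active = binding response below 72% of control, or above a set upper limit, though filed actives all read lower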;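 also: 100% = DMSO only wells and 0% = binding blocked by excess unlabeled MEK5; lower values mean stronger disruption of MEK5 binding to MEKK3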
An asterisk follows results filed as active; . = no result given; [ ] = another dose, or the depositor's remark. Sampled rows, rich in hits. Any-hit rate of the full collection: about 2.5%.

SMILES	MEKK2wt PB1 HTS	MEKK3 PB1 HTS	ABCB1 block	Efflux pump mplx	MEKK2mut PB1 HTS	ABCG2 inh	MEKK2wt confirm	MEKK2mut-MEK5	MEKK3-MEK5 inh
CCOP(=O)(c1ccccc1)C(O)c1ccccc1 (stereo not drawn)	98.0	98.0	0.5	0.0	-2.0	2.8	.	.	.
CC(C)(C)OC(=O)N1CCC(c2cc(=O)n3[nH]cc(C(=O)Nc4ccc(F)c(Cl)c4)c3n2)CC1	97.0	129.0*	.	0.0	19.0	.	97.0	-1.0	101.0
C#CCOCCOCCOCCNc1nc(N2CCOCC2)nc(N2CCN(C(=O)[C@H](Cc3cc4ccccc4[nH]3)n3cc([C@@H](N)CC(C)C)nn3)CC2)n1	136.0	107.0	0.8	.	25.0	1.2	.	.	.
CCCc1nn(C)c(C(=O)Nc2cccc3ccccc23)c1Cl	107.0	131.0*	0.9	0.1	1.0	9.8	105.0	0.0	109.0
COCc1cc(C)n(CC(=O)Nc2ccccc2C(=O)OC)c(=O)c1C#N	2.0*[inhibitor]	2.0*[inhibitor]	1.0	0.1	-17.0	3.5	99.0	1.0	103.0
CCCCCOc1ccc(C(=O)NCCC(=O)NCCCC(=O)OCC)cc1	107.0	106.0	.	0.0	3.0	.	.	.	.
Cc1ccc(NC(=O)CCn2c(=O)[nH]c3ccsc3c2=O)cc1	105.0	121.0	0.0	-0.1	-1.0	5.4	.	.	.
COc1ccccc1N(C)S(=O)(=O)c1ccc(C(=O)OCC(=O)Nc2ccccc2F)cc1	45.0*[inhibitor]	46.0*[inhibitor]	5.2	0.3	-16.0	35.6	94.0	0.0	99.0
c1ccc(-c2cc(-c3nnc4n3N=C(c3ccc5ccccc5c3)CS4)[nH]n2)cc1	71.0*[inhibitor]	107.0	0.7	0.3	-1.0	4.2	75.0	-17.0	98.0
CCCn1nnc(NC(=O)c2sc3ccccc3c2Cl)n1	81.0	74.0*[inhibitor]	-0.3	0.1	-14.0	1.1	104.0	9.0	103.0
C/C=C(\C)C(=O)NCCN1C2=NC[C@@H](C)N2C[C@@H]1Cc1ccc(OC)cc1	118.0	105.0	0.4	0.2	17.0	0.1	.	.	.
COc1cc2c3nnc(-c4ccc(F)cc4)c-3cn(Cc3ccccc3)c2cc1OC	178.0*	111.0	0.3	0.1	46.0*	2.6	187.0	47.0	102.0
COc1ccc(F)c(CN2CCCC(CO)(Cc3cccc(Cl)c3)C2)c1 (stereo not drawn)	106.0	106.0	.	0.0	5.0	.	.	.	.
CCC1C(=O)N=C(SCC(=O)Nc2ccc(S(N)(=O)=O)cc2)NC1=O (stereo not drawn)	122.0	138.0*	0.4	-0.1	1.0	0.7	100.0	-3.0	98.0
Fc1ccc(NC(=S)Nc2cc(Cl)ccc2Cl)cc1	107.0	115.0	-0.5	-0.1	0.0	-0.9	.	.	.
CCOc1ccc(-n2c(SCc3ccc([N+](=O)[O-])cc3)nnc2-c2ccc(OC)cc2)cc1	102.0	143.0*	0.2	-0.2	0.0	-2.0	99.0	-2.0	103.0
CN(C)C1C(=O)c2ccccc2C1=O	95.0	104.0	0.0	0.0	3.0	4.2	.	.	.
C=CCn1c(SCC(=O)Nc2ccc(N3CCOCC3)cc2)nc2ccccc2c1=O	108.0	107.0	.	-0.1	9.0	.	.	.	.
COc1ccc(/C=C/C(=O)NCCCN2CCOCC2)cc1	99.0	100.0	.	0.1	-3.0	.	.	.	.
Cc1c(NC(=O)C(C)OC(=O)/C=C/c2ccc3c(c2)OCO3)c(=O)n(-c2ccccc2)n1C (stereo not drawn)	90.0	88.0	-1.0	-0.1	-7.0	-1.3	.	.	.
O=c1[nH]c(/C=C/c2ccccc2[N+](=O)[O-])nc2ccccc12	110.0	132.0*	1.4	0.4	0.0	38.6	89.0	-5.0	89.0
Cc1nn2c(NCc3ccccn3)c3c(nc2c1-c1ccccc1)CCC3	92.0	89.0	.	0.1	1.0	.	.	.	.
N#Cc1nc(-c2ccccc2)oc1NCCN1CCCCC1	3.0*[inhibitor]	2.0*[inhibitor]	0.3	-0.2	-21.0	1.2	108.0	2.0	104.0
Cc1ccc(NC(=O)C2=CCN(S(=O)(=O)c3ccc(F)cc3)CC2)cc1	106.0	106.0	-0.2	0.0	-2.0	7.5	.	.	.
CCOc1ccc(OCc2ccc(C(=O)Nc3ccc(Cl)cn3)o2)cc1	101.0	101.0	0.8	0.0	0.0	7.0	.	.	.
COc1ccc(OC)c(NC(=O)c2nc3ccccc3s2)c1	3.0*[inhibitor]	3.0*[inhibitor]	1.0	0.2	2.0	10.4	111.0	6.0	109.0
CC(C)Cc1nnc(NC(=O)CN2C(=O)NC3(CC(C)CC(C)(C)C3)C2=O)s1 (stereo not drawn)	.	.	.	-0.1	.	.	.	.	.
CS(=O)(=O)N1CCC(C(=O)Nc2cccc(Cl)c2)CC1	92.0	95.0	0.1	0.0	-43.0	1.2	.	.	.
